≈ marks a conversion by molar mass, not a printed value. Calls of active or inactive are those of the source. The calls are words filed in the database; no cut-off is given here. Where a SMILES comes first, the peptide text is derived from it.

Assay [1] relates to Salmonella enterica subsp. enterica. Nature of the assay: Antibacterial activity against wild type Salmonella enterica serovar Typhimurium ATCC 14028 by modified twofold broth microdilution method. Format: functional, Salmonella enterica subsp. enterica serovar Typhimurium. (In broth dilution the organism is exposed to a series of concentrations in liquid medium.)
Assay [2] has the same test system. As to the kind of experiment: Antibacterial activity against bacterial sensory kinase PhoQ deficient Salmonella enterica serovar Typhimurium CS009 by modified twofold broth microdilution method. Format: functional, Salmonella enterica subsp. enterica serovar Typhimurium.
The test system is the same in assay [3]. Nature of the assay: Antibacterial activity against wild type Salmonella enterica serovar Typhimurium ATCC 14028 after 16 hrs by modified twofold broth microdilution method. The settings on record: ATCC 14028, 16 h. Format: functional, Salmonella enterica subsp. enterica serovar Typhimurium. In outline:
(§1)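 Broth microdilution MBC assay: 5 × 10^5 bacteria/ml in LB with a linear gradient of peptide concentrations. Peptide dilutions were made fresh in 0.2% BSA, 0.01% acetic acid and added after the inoculum. Plates were incubated at 37°C for 16 h, then spotted onto LB agar. MBC was the lowest concentration with no growth, averaged over at least three trials.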

The test system is the same in assay [4]. Nature of the assay: Antibacterial activity against bacterial sensory kinase PhoQ deficient Salmonella enterica serovar Typhimurium CS009 assessed as direct antimicrobial activity after 16 hrs by modified twofold broth microdilution method. The class given is functional, Salmonella enterica subsp. enterica serovar Typhimurium. In outline:
as §1

Assay [5] has the same test system. Nature of the assay: Antibacterial activity against bacterial sensory kinase PhoP deficient Salmonella enterica serovar Typhimurium CS053 after 16 hrs by modified twofold broth microdilution method. Format: functional, Salmonella enterica subsp. enterica serovar Typhimurium. As to conditions: CS053, 16 h. In outline: as §1
Assay [6] has the same test system. Nature of the assay: Antibacterial activity against bacterial sensory kinase PhoQ deficient Salmonella enterica serovar Typhimurium expressing PhoPQ operon after 16 hrs by modified twofold broth microdilution method. Format: functional, Salmonella enterica subsp. enterica serovar Typhimurium. In outline:
as §1

For assay [7] the test system is unchanged. As to the kind of experiment: Antibacterial activity against bacterial sensory kinase PhoQ deficient Salmonella enterica serovar Typhimurium CS009 after 16 hrs by modified twofold broth microdilution method. The class given is functional, Salmonella enterica subsp. enterica serovar Typhimurium. The settings on record: CS009, 16 h. In outline:
as §1

Assay [8] has the same test system. Nature of the assay: Antibacterial activity against bacterial sensory kinase PhoQ deficient Salmonella enterica serovar Typhimurium CS009 assessed as PhoQ-activating potential after 16 hrs by modified twofold broth microdilution method relative to wild type Salmonella enterica serovar Typhimurium ATCC 14028. The class given is functional, Salmonella enterica subsp. enterica serovar Typhimurium. Summed up:
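PAP was calculated as MBC against wild-type ATCC 14028 minus MBC against PhoQ mutant CS009. Both MBCs came from the broth microdilution assay: 5 × 10^5 bacteria/ml in LB, 37°C for 16 h, spotting onto LB agar, no-growth endpoint, averaged over at least three trials.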

The target in assay [9] is T1, Virulence sensor histidine kinase PhoQ (Salmonella typhimurium (strain LT2 / SGSC1412 / ATCC 700720)) (UniProt P0DM80).
T1 sequence (whole entry): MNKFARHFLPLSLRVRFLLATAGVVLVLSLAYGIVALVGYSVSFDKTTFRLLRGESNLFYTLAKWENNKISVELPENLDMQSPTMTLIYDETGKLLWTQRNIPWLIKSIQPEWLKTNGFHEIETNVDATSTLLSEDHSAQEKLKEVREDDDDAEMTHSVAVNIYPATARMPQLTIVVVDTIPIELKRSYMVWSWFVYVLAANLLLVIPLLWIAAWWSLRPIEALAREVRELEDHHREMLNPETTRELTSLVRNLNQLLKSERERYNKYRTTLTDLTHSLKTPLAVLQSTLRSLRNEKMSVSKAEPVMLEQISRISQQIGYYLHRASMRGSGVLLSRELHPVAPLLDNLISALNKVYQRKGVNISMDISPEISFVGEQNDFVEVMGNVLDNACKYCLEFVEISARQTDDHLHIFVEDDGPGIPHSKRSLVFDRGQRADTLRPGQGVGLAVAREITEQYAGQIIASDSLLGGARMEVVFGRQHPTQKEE
Nature of the assay: Activation of PhoQ in Salmonella enterica serovar Typhimurium CS102 expressing PhoN fusion protein assessed as initiation of acid phosphatase reporter enzyme expression at 1 ug/ml in presence of 1 mM magnesium. As to conditions: Salmonella enterica subsp. enterica serovar Typhimurium. In outline:
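PhoPQ reporter strain CS102 (PhoQ-regulated acid phosphatase PhoN fusion) incubated in LB with peptide at 1 μg/ml plus 1 mM magnesium; acid phosphatase activity measured. Reference conditions were 50 μM MgCl2 (activating) and 5 mM MgCl2 (repressive). Mean of three replicate experiments.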

The test system of assay [10] is Salmonella enterica subsp. enterica. As to the kind of experiment: Antibacterial activity against wild type Salmonella enterica serovar Typhimurium ATCC 14028 preincubated till 4 hrs at dosing schedule of 1 ug/ml at time zero, 1 ug/ml at 1st hr, 2 ug/ml at 2nd hr and final 4 ug/ml at 3rd hr measured after 16 hrs by modified twofold broth microdilution method in presence of 1 mM Mg2+. Format: functional, organism-based.

The test system is the same in assay [11]. As to the kind of experiment: Antibacterial activity against wild type Salmonella enterica serovar Typhimurium ATCC 14028 preincubated till 4 hrs at dosing schedule of 1 ug/ml at time zero, 1 ug/ml at 1st hr, 2 ug/ml at 2nd hr and final 4 ug/ml at 3rd hr assessed as increase in minimum bactericidal concentration measured after 16 hrs by modified twofold broth microdilution method in presence of 1 mM Mg2+ relative to naive unadapted bacteria. Format: functional, Salmonella enterica subsp. enterica serovar Typhimurium.

Assay [12] shares this test system. Nature of the assay: Antibacterial activity against wild type Salmonella enterica serovar Typhimurium ATCC 14028 assessed as direct antimicrobial activity after 16 hrs by modified twofold broth microdilution method. The class given is functional, organism-based.
The test system is the same in assay [13]. As to the kind of experiment: Antibacterial activity against bacterial sensory kinase PhoP deficient Salmonella enterica serovar Typhimurium CS053 assessed as direct antimicrobial activity after 16 hrs by modified twofold broth microdilution method. The class given is functional, organism-based. In outline:
as §1

`CC1(C)S[C@@H]2[C@H](NC(=O)C(C(=O)O)c3ccccc3)C(=O)N2[C@H]1C(=O)O` (stereo not given in full) [CARBENICILLIN]: the MIC (in general, the lowest concentration that inhibits growth of the organism) in assay [1] was 10 µg/mL (≈ 26.4 µM); in assay [2], 8 µg/mL (≈ 21.1 µM).

With `CC[C@H](C)[C@H](NC(=O)[C@H](CCCNC(=N)N)NC(=O)[C@H](CCCNC(=N)N)NC(=O)[C@H](CC(C)C)NC(=O)[C@@H](N)CCCNC(=N)N)C(=O)N[C@H](C(=O)N[C@H](C(=O)N[C@H](C(=O)N[C@@H](CCCNC(=N)N)C(=O)N[C@H](C(=O)N[C@@H](C)C(=O)N[C@@H](CCCNC(=N)N)C(N)=O)C(C)C)[C@@H](C)CC)C(C)C)C(C)C` (H-RLRRIVVIRVAR-NH2), the MBC (usually the lowest tested concentration that kills the bacteria rather than only halting them) is 11.5 µg/mL (≈ 7.64 µM) in assay [3], 3.8 µg/mL (≈ 2.52 µM) in [5], 30 µg/mL (≈ 19.9 µM) in assay [6] and 4.2 µg/mL (≈ 2.79 µM) in assay [7]. Moreover, the Activity in [4] was 4.2 µg/mL; in assay [8], 7.3 µg/mL. In addition, in assay [9], the outcome was inactive. Moreover, the result in assay [10] was Active.

`CN(C)[C@@H]1C(O)=C(C(N)=O)C(=O)[C@@]2(O)C(O)=C3C(=O)c4c(O)cccc4[C@@](C)(O)[C@H]3C[C@@H]12` [TETRACYCLINE]: the MIC in [1] and in assay [2] was 3 µg/mL (≈ 6.75 µM) each time.

`COc1cc(Cc2cnc(N)nc2N)cc(OC)c1OC` [TRIMETHOPRIM]: the MIC in assay [1] and in assay [2] was 1 µg/mL (≈ 3.44 µM) in each case.

In the case of `CC[C@H](C)[C@H](NC(=O)[C@H](CCCCN)NC(=O)[C@@H](NC(=O)[C@@H](NC(=O)[C@H](CCCNC(=N)N)NC(=O)[C@H](C)NC(=O)[C@H](CC(C)C)NC(=O)[C@@H](N)CCCNC(=N)N)[C@@H](C)CC)C(C)C)C(=O)N[C@@H](CCCNC(=N)N)C(=O)N[C@H](C(=O)N[C@@H](C)C(=O)N[C@@H](CCCNC(=N)N)C(N)=O)C(C)C` (H-RLARIVKIRVAR-NH2), the MBC in assay [3] was determined as 68.8 µg/mL (≈ 47.5 µM); in assay [5], 13.3 µg/mL (≈ 9.17 µM); in assay [6] it was 69 µg/mL (≈ 47.6 µM); in [7] it was 13.1 µg/mL (≈ 9.04 µM). The Activity came to 13.1 µg/mL in [4] and 55.7 µg/mL in assay [8]. The outcome in [9] was Active. The “fold change (FC)” value in assay [11] was “<=10”.

Turning to `CCn1cc(C(=O)O)c(=O)c2ccc(C)nc21` [NALIDIXIC ACID], the MIC in assay [1] and in [2] was 3 µg/mL (≈ 12.9 µM) throughout.

As for `CC[C@H](C)[C@H](NC(=O)[C@H](CCCNC(=N)N)NC(=O)[C@H](C)NC(=O)[C@H](CC(C)C)NC(=O)[C@@H](N)CCCNC(=N)N)C(=O)N[C@H](C(=O)N1CCC[C@H]1C(=O)N[C@H](C(=O)N[C@@H](CCCNC(=N)N)C(=O)N[C@H](C(=O)N[C@@H](C)C(=O)N[C@@H](CCCNC(=N)N)C(N)=O)C(C)C)[C@@H](C)CC)C(C)C` (H-RLARIVPIRVAR-NH2), the MBC in assay [3] was over 500 µg/mL; in [5], 45.4 µg/mL (≈ 32 µM); in assay [6] it was over 500 µg/mL; in [7], 46.7 µg/mL (≈ 32.9 µM). The Activity in assay [4] stood at 46.7 µg/mL. In addition, the outcome in assay [12] and in [13] was inactive. The result in assay [9] was Active.

Regarding `CC(C)C[C@H](NC(=O)[C@H](CCCCN)NC(=O)[C@H](CCC(N)=O)NC(=O)[C@H](CC(N)=O)NC(=O)[C@H](CC(C)C)NC(=O)[C@H](CC(=O)O)NC(=O)[C@H](CCC(=O)O)NC(=O)[C@@H]1CCCN1C(=O)[C@@H](NC(=O)[C@H](C)NC(=O)CN)[C@@H](C)O)C(=O)N[C@@H](CO)C(N)=O` (H-GATPEDLNQKLS-NH2), the MBC in assay [3], in [5], in assay [6] and in [7] was over 500 µg/mL in each case.

Consider `CC[C@H](C)[C@H](NC(=O)[C@H](CCCNC(=N)N)NC(=O)[C@H](C)NC(=O)[C@H](CC(C)C)NC(=O)[C@@H](N)CCCNC(=N)N)C(=O)N[C@H](C(=O)N[C@H](C(=O)N[C@H](C(=O)N[C@@H](CCCNC(=N)N)C(=O)N[C@H](C(=O)N[C@@H](C)C(=O)N[C@@H](CCCNC(=N)N)C(N)=O)C(C)C)[C@@H](C)CC)C(C)C)C(C)C` (H-RLARIVVIRVAR-NH2), for which the MBC in assay [3] was 32.8 µg/mL (≈ 23.1 µM); in [5] it was 6.5 µg/mL (≈ 4.57 µM); in assay [6], 42.5 µg/mL (≈ 29.9 µM); in assay [7] it was 6.2 µg/mL (≈ 4.36 µM). Further, the Activity in assay [4] worked out at 6.2 µg/mL. In assay [9], the result was Active.

On to `CC1(C)S[C@@H]2[C@H](NC(=O)[C@H](N)c3ccccc3)C(=O)N2[C@H]1C(=O)O` [AMPICILLIN], for which the minimum inhibitory concentration (MIC) in assay [1] came to 10 µg/mL (≈ 28.6 µM); in assay [2], 8 µg/mL (≈ 22.9 µM).

In the case of `CC[C@H](C)[C@H](NC(=O)[C@H](CCCNC(=N)N)NC(=O)[C@H](Cc1c[nH]c2ccccc12)NC(=O)[C@H](CCCNC(=N)N)NC(=O)[C@@H](N)CCCNC(=N)N)C(=O)N[C@H](C(=O)N[C@H](C(=O)N[C@H](C(=O)N[C@@H](CCCNC(=N)N)C(=O)N[C@H](C(=O)N[C@@H](CCCNC(=N)N)C(=O)N[C@@H](CCCNC(=N)N)C(N)=O)C(C)C)[C@@H](C)CC)C(C)C)C(C)C` (H-RRWRIVVIRVRR-NH2), the MBC in assay [3] was determined as 10 µg/mL (≈ 6.01 µM); in [5], 6.4 µg/mL (≈ 3.85 µM); in assay [6], 19 µg/mL (≈ 11.4 µM); in assay [7], 5.7 µg/mL (≈ 3.43 µM). Further, the Activity in [4] is 5.7 µg/mL; in [8], 34.3 µg/mL. Moreover, the result in [9] was inactive.

GENTAMICIN: the MIC in assay [1] and in [2] was 16 µg/mL each time.

Consider `CC[C@H](C)[C@H](NC(=O)[C@H](CCCNC(=N)N)NC(=O)[C@H](C)NC(=O)[C@H](CC(C)C)NC(=O)[C@@H](N)CCCNC(=N)N)C(=O)N[C@H](C(=O)N[C@H](C(=O)N[C@H](C(=O)N[C@@H](CCCNC(=N)N)C(=O)N[C@H](C(=O)N[C@@H](C)C(=O)NCC(N)=O)C(C)C)[C@@H](C)CC)C(C)C)C(C)C` (H-RLARIVVIRVAG-NH2), for which the MBC came to 31.4 µg/mL (≈ 23.8 µM) in assay [3], 10.1 µg/mL (≈ 7.64 µM) in [5], 34 µg/mL (≈ 25.7 µM) in assay [6] and 8.6 µg/mL (≈ 6.51 µM) in assay [7]. The Activity in assay [4] worked out at 8.6 µg/mL; in assay [8], 22.8 µg/mL. Further, in [9], the outcome was Active.
